In ChEMBL document CHEMBL2413075, “Structure activity relationship study of benzo[d]thiazol-2(3H)one based σ receptor ligands” (Bioorg Med Chem Lett, 2013):

Assays:
Rattus norvegicus = species: Rattus norvegicus; assay: Selectivity ratio of Ki for sigma 2 receptor in rat liver membranes to Ki for sigma 1 receptor in rat liver membranes; assay type: cell membranes; settings: Membrane
[1] = molecular target: Sigma non-opioid intracellular receptor 1 (Rattus norvegicus, UniProt Q9R0C9); assay: Displacement of [3H](+)-pentazocine from sigma 1 receptor in rat liver membranes; assay type: cell membranes, Membrane
Summary of the method: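 Rat liver membranes in a 96-well high-throughput format. Sigma-1 sites labeled with 5 nM [3H](+)-pentazocine. Nonspecific binding defined with 10 μM haloperidol. Ki values derived from displacement.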

[2] = Displacement of [3H]DTG from sigma 2 receptor in rat liver membranes; assay type: cell membranes, Membrane
Summary of the method: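 Rat liver membranes in a 96-well high-throughput format. Sigma-2 sites labeled with 5 nM [3H]DTG, with 300 nM (+)-pentazocine present to mask sigma-1. Nonspecific binding defined with 10 μM haloperidol. Ki values derived from displacement.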

Cavia porcellus = species: Cavia porcellus; assay: Selectivity ratio of Ki for sigma 2 receptor in guinea pig brain membranes to Ki for sigma 1 receptor in guinea pig brain membranes; assay type: cell membranes
[3] = Binding affinity to sigma 2 receptor in guinea pig brain membranes; assay type: cell membranes, Cavia porcellus, Membrane

Chain of Sigma non-opioid intracellular receptor 1 (Q9R0C9 whole entry): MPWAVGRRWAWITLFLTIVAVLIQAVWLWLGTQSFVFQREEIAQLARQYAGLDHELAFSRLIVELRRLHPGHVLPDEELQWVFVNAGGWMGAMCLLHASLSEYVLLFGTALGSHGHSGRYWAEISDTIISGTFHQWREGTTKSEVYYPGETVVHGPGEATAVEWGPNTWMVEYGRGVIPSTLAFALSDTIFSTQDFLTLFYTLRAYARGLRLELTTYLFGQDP

Structure (SMILES) | Ratio Ki (Rattus norvegicus) | Ki [1] [nM] | Ki [2] [nM] | Ratio Ki (Cavia porcellus) | Ki [3] [nM]
O=c1sc2ccccc2n1CCCCCN1CCCCCC1 | 0.4 | 7 | 2.5 |  | 
CCC(=O)c1ccc2c(c1)sc(=O)n2CCCCN1CCCCCC1 | 3 | 10.3 | 30.3 |  | 
CCCCc1ccc2c(c1)sc(=O)n2CCCCCCN1CCCCCC1 | 0.3 | 12 | 4.1 |  | 
CCCc1ccc2c(c1)sc(=O)n2CCN1CCCCCC1 | 169 | 1.6 | 270 | > 1000 | > 1000
CCCC(=O)c1ccc2c(c1)sc(=O)n2CCCCN1CCCCCC1 | 4.5 | 4.8 | 21.6 |  | 
CCC(=O)c1ccc2c(c1)sc(=O)n2CCN1CCCC1 | 41 | 116 | 4790 |  | 
O=c1sc2ccccc2n1CCCCCCN1CCCCCC1 | 0.3 | 7.5 | 2.4 |  | 
CCCc1ccc2c(c1)sc(=O)n2CCCCCCN1CCCCCC1 | 0.4 | 6.3 | 2.3 |  | 
O=c1sc2cc(CCCF)ccc2n1CCN1CCCCCC1 | 486 |  |  |  | 
CCC(=O)c1ccc2c(c1)sc(=O)n2CCCCCN1CCCCCC1 | 0.7 | 12.2 | 8.3 |  | 
CCCc1ccc2c(c1)sc(=O)n2CCCCCN1CCCCCC1 | 0.3 | 4.6 | 1.6 |  | 
CCCc1ccc2c(c1)sc(=O)n2CCCCN1CCCCCC1 | 0.7 | 6.1 | 4.3 |  | 
CCC(=O)c1ccc2c(c1)sc(=O)n2CCCCCCN1CCCCCC1 | 0.1 | 10.4 | 1.1 |  | 
O=c1sc2ccccc2n1CCN1CCCC1 | 14 | 578 | 8260 |  | 
CCCC(=O)c1ccc2c(c1)sc(=O)n2CCCCCN1CCCCCC1 | 0.4 | 16.3 | 5.7 |  | 
O=c1sc2ccccc2n1CCN1CCCCCCC1 | 74 | 9.7 | 716 |  | 
CCCC(=O)c1ccc2c(c1)sc(=O)n2CCCCCCN1CCCCCC1 | 0.2 | 10.8 | 2.3 |  | 

The remaining molecules from weak to strong by Ki [1], led by results:

Ratio Ki (Rattus norvegicus) | Ki [1] [nM] | Ki [2] [nM] | Structure (SMILES) | Ratio Ki (Cavia porcellus) | Ki [3] [nM]
484 | 4.5 | 2180 | CCC(=O)c1ccc2c(c1)sc(=O)n2CCN1CCCCCC1 |  | 
43 | 4.1 | 177 | O=c1sc2ccccc2n1CCCN1CCCCCC1 |  | 
83 | 3.7 | 305 | CCC(=O)c1ccc2c(c1)sc(=O)n2CCCN1CCCCCC1 |  | 
31 | 3.2 | 101 | O=c1sc2ccccc2n1CCCCN1CCCCCC1 |  | 
39 | 2.6 | 104 | CCCC(=O)c1ccc2c(c1)sc(=O)n2CCCN1CCCCCC1 |  | 
7 | 2.2 | 15.3 | CCCCc1ccc2c(c1)sc(=O)n2CCCN1CCCCCC1 |  | 
2.4 | 1.9 | 4.4 | CCCCc1ccc2c(c1)sc(=O)n2CCCCN1CCCCCC1 |  | 
13 | 1.4 | 17.2 | CCCc1ccc2c(c1)sc(=O)n2CCCN1CCCCCC1 |  | 
